# Only some compounds are listed: those with a hit (about 6.9% of all), similar ones and a draw of the others.
# PostGolgi ctrl = growth of the yeast control strain, post-Golgi counter-screen. efflux-deficient yeast background strain, growth absorbance A615, 16 h. inhibition, % at 10 µM. 98,000 compounds, 5% hits
# PTK2B oligo ant = antagonists of human Pyk2 oligomerization; z-score (the deposit names both 25 µM and 10 µM); Q14289; Q293 cells, Pyk2 FERM NanoBiT luminescence; active compounds read low; 99,000 compounds, 0.83% hits; AID 1347419;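 active = Z-score of -3 or lower, scaled per plate to the spread of control and sample wells; inactive = z-score above -3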;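 note: negative z-score means lost luminescence so less FERM oligomerization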
# Target sequence (Q14289 whole entry, looked up): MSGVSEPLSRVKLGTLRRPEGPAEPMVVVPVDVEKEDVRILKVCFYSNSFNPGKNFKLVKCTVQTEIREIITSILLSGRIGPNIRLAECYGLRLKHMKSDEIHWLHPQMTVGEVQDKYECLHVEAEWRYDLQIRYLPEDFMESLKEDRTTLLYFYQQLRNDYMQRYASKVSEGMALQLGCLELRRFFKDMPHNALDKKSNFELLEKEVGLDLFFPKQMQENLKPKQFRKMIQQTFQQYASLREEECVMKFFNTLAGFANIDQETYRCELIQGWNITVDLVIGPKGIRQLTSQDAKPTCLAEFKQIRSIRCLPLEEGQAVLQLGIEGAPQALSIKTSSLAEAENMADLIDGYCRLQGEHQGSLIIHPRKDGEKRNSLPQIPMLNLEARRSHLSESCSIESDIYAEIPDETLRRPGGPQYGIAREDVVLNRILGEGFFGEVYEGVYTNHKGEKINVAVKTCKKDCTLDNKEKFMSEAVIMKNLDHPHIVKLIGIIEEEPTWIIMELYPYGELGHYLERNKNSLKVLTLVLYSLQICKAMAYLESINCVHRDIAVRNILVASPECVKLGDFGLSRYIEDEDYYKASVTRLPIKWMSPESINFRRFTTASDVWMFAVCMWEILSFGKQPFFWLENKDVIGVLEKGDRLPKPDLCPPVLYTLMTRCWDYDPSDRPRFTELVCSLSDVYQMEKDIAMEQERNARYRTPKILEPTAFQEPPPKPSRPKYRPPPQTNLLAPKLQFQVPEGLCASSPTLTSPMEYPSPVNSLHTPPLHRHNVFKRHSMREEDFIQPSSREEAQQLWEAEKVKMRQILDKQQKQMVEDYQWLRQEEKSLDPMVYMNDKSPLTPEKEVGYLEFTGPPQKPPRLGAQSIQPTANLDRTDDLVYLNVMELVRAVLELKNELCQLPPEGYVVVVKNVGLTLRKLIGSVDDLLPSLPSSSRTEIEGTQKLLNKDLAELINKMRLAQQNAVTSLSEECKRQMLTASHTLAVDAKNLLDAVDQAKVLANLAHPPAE
# Candida biofilm = kills Candida albicans biofilms. C. albicans biofilm + clotrimazole, Alamar Blue. inhibition, % at 6 µM. 85,000 compounds, 0.14% hits;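 active = inhibition above 20%; inactive = inhibition below 20%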;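 note: preformed 24 hr biofilms exposed to compound for 48 hr; 0% = biofilm without compound and 100% = blank killed by clotrimazole plus chlorhexidine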
# FAK blocker = blocks human focal adhesion kinase activity | Q05397 | biochemical FAK kinase activity assay | inhibition, %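 (tested at 7 µM)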 | 97,000 compounds, 0.84% hits | AID 727; in the data active = inhibition above about 19%;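 note: 0% = DMSO and 100% = reference compound high control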
# tolC growth inh = E. coli tolC mutant growth inhibition; growth inhibition, % at 10 µM (by protocol); E. coli BW25113 tolC mutant growth, OD615; 65,000 compounds, 2.2% hits;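 active = growth inhibition at or above a cutoff equal to the mean over every tested compound plus 3 SD, cut at about 60% in these data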;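 note: growth measured after 20 h incubation at 37 °C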
#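 System: E. coli ΔtolC::kan strain BW25113; Buffer or medium: LB broth supplemented with 50 µg/mL kanamycin; Compound: 10 µM final, single dose; Incubation: bacterial growth with compound for 20 h at 37 °C; Signal: A615 absorbance measurement; Evaluation: growth inhibition in percent.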
# PostGolgi yeast = growth inhibition of a yeast mutant, post-Golgi transport screen; inhibition, % at 10 µM; AID 739; 98,000 compounds, 0.9% hits; post-Golgi transport phenotypic cell assay;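 note: yeast cells grown in 1536-well plates; yeast grown about 18 h at 30C before absorbance read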
# * = called active by the depositor; / = no result given. Cut-off read from the data, not from the text of the source, unless noted: active = inhibition above about 30%; inactive = the rest.
SMILES,PostGolgi ctrl,PTK2B oligo ant,Candida biofilm,FAK blocker,tolC growth inh,PostGolgi yeast
CCc1ccc(C(=O)/C=C/c2ccc([N+](=O)[O-])o2)cc1,10,-0.94,4,1,/,63*
CCCCNC(=O)c1onc(CSc2cccc(OCC)c2)c1C(=O)O,-8,/,/,0,/,4
O=C(Nc1ccc(F)cc1)N1CCC(c2nc3c(nnn3Cc3cccc(Cl)c3)c(=O)[nH]2)CC1,13,-1.5,/,2,100*,0
CCOC(=O)C1=C(C)NC(=O)NC1c1cccc(O)c1 (centres undefined),3,-0.59,0,1,-4,-6
COC(=O)c1ccc2c(c1)NC1=C(C(=O)CC(C)(C)C1)C(c1ccncc1)N2 (centres undefined),/,0.11,8,/,-16,/
COc1ccc(-c2nnc(SCC(=O)Nc3cccc(Cl)c3)o2)cc1,-5,1.3,-2,7,0,-2
CC(C)(C)c1cc(Br)ccc1OCC(=O)Nc1ncn[nH]1,30*,-0.06,3,5,9,7
NC(=O)c1cc(-c2ccccc2)nc(N2CCCCCC2)n1,37*,-1.9,-1,-5,-5,18
O=C(CSc1nc2ccccc2c(=O)n1C1CC1)NCc1ccccc1,36*,-0.22,-3,2,13,2
COc1cccc(C2CC(c3ccc(Cl)cc3)n3nc(N)nc3N2)c1 (centres undefined),7,/,9,5,-1,-4
N#Cc1cc(Oc2ccc3ccccc3c2)c(-n2nnc3ccccc32)cc1C#N,14,0.2,-1,0,/,21
Cc1c(Cl)cccc1N(CC(=O)O)S(C)(=O)=O,14,-0.21,7,1,-12,0
CC1(C)CC(=O)C2=C(C1)NC(Nc1nc3ccccc3o1)=NC21CCCCC1,8,0.24,6,-9,-28,9
CCC(=O)Nc1ccc(C(=O)CSc2nc3ccccc3cc2CC)cc1,2,0.07,/,7,/,17
COc1ccc(S(=O)(=O)NCCSCc2ccco2)cc1Cl,-3,0.57,8,-1,27,3
O=S(=O)(c1ccc(OCC(O)CN2CCN(c3ccccc3)CC2)cc1)N1CCOCC1 (centres undefined),-7,0.8,2,0,-16,-6
COc1ccc2cc3cc(C(=O)NCCN4CCN(c5ccccc5F)CC4)oc3nc2c1,81*,-3.1*,3,-4,52,1
O=C(COC(=O)CC12CC3CC(CC(C3)C1)C2)Nc1ncc(Cl)cc1Cl,37*,-0.67,6,-1,/,-3
COc1ccc(/C=N/Nc2ncc(-c3ccccc3)cn2)c(OC)c1,/,-0.92,7,40*,/,/
CCOC(=O)c1cc(NC(=O)Nc2ccccc2OC)c(C)nc1C,5,-2.3,4,2,/,-2
CCc1c(C)nc2cc(-c3cc(OC)cc(OC)c3)nn2c1N1CCCC1,43*,-0.91,7,4,75*,1
CC(=O)Nc1ccc(S(=O)(=O)Nc2ncccn2)cc1,-12,0.35,6,/,-9,-4
N#Cc1nc(COc2ccccc2Cl)oc1NCc1ccc(F)cc1,12,-1.4,-1,-1,16,16
Cc1nc(N2CCN(S(=O)(=O)c3cccc4nonc34)CC2)c2c3c(sc2n1)CCCC3,59*,1.8,-4,/,49,25
O=C(Nc1cccc(C2OCCCO2)c1)c1cccs1,/,0.77,/,/,/,/
SMILES,PostGolgi ctrl,PTK2B oligo ant,Candida biofilm,FAK blocker,tolC growth inh,PostGolgi yeast
Nc1ccc2nc(-c3ccc(N)c(Cl)c3)[nH]c2c1,/,-1.2,6,4,/,/
Cc1cc(Nc2nc3ccccc3nc2Cl)n(-c2ccc([N+](=O)[O-])cc2)n1,32*,-2.4,-2,-1,/,1
COC(=O)C(C(=O)OC)C(C[N+](=O)[O-])c1ccc(OC)c(OC)c1 (centres undefined),33*,1.5,/,-2,/,-4
O=C(CN1CCN(c2ccccc2)CC1)Nc1ccc(OCc2ccccc2)cc1,48*,0.36,-1,6,/,2
Cc1ccc(CC(=O)N2CC(C)OC(C)C2)cc1 (centres undefined),4,0.62,6,-3,/,5
O=[N+]([O-])c1cc(C(F)(F)F)ccc1NCCc1c[nH]c2ccc(O)cc12,55*,-1.1,/,6,/,29
Cc1nc2sc(C(c3ccco3)N3CCN(c4ccccc4F)CC3)c(O)n2n1 (centres undefined),/,-0.41,9,0,0,/
Cc1ccc(-c2nc3cccnc3s2)cc1NS(=O)(=O)c1ccc2c(c1)OCCO2,98*,/,7,-8,/,86*
O=C(CCNS(=O)(=O)c1cccc2nonc12)NC1CCCc2ccccc21 (centres undefined),32*,0.08,2,/,-4,-8
c1csc(C2Nc3cccc4cccc(c34)N2)c1,32*,-0.88,/,1,/,-10
COc1ccccc1C(=O)NCCn1cc(SCC(=O)Nc2cc(C)on2)c2ccccc21,/,-1.9,-2,-1,25,/
CC1Cc2nc(SCC(=O)NCc3ccco3)n(Cc3ccccc3)c(=O)c2S1 (centres undefined),43*,/,4,/,13,-15
CC(NC(=O)Cc1cccs1)C(c1cccs1)N1CCN(c2ccccc2F)CC1 (centres undefined),36*,-0.25,10,1,26,6
O=C(NCc1ccc2c(c1)OCO2)c1cnc2n(c1=O)CCS2,-5,/,11,-4,1,-5
O=C(NC1CCCCC1)N1CCSC1=Nc1ccccc1,50*,-0.38,/,2,3,5
COc1ccccc1-c1cc(C(=O)N/N=C\c2cnn(C)c2C)c2ccccc2n1,/,-0.87,/,/,/,/
Cc1ccc(/C(N)=N/OC(=O)c2cc(-c3ccccc3)nc3ccccc23)cc1,31*,-0.63,/,-4,/,22
CCc1ccc2c(c1)[C@]1(C(=O)N2)[C@@H]2C(=O)N(Cc3ccccc3)C(=O)[C@@H]2[C@@H]2CCCN21,4,-0.52,2,-2,45,3
Clc1cc(Sc2ccc(Br)cc2)nnc1-c1ccccc1,65*,-2.9,/,9,/,-8
O=C(Nc1ccc(N2CCCCC2)cc1)c1cncc(Br)c1,-11,-0.45,6,6,8,3
Cc1nc2ccc(NC(=O)c3ccc(F)c(S(=O)(=O)N4CCOCC4)c3)cc2s1,-2,0.11,8,-3,/,4
CCn1c(CSc2nc3ccccc3s2)nnc1SCC(=O)c1ccc(Cl)cc1,43*,-0.2,/,3,/,-9
O=C(COC(=O)c1c2c(nc3ccccc13)CCCC2)Nc1ccc2c(c1)OCO2,26,-3.5*,6,10,47,18
COc1ccc(N2CCN(C(=S)Nc3cc(C)cc(C)c3)CC2)cc1,-1,2,/,-1,/,6
Cc1ccc(NC(=O)c2cc3ccccc3o2)cc1S(=O)(=O)N(C)C,7,-3.2*,/,-2,/,-2
CCCCCCn1c(SCCC)nc2c1c(=O)[nH]c(=O)n2C,27,0.02,4,-9,25,-7
Cc1ccsc1/C=N/NC(=O)c1sccc1C,5,0.66,/,6,/,-4

# Compound activity from PubChem BioAssay.
